Experimental findings from ChEMBL document CHEMBL4118228, “Chemical space screening around Phe3 in opioid peptides: Modulating µ versus δ agonism by Suzuki-Miyaura cross-couplings” (Bioorg Med Chem Lett, 2018) are described below.

Assay [1] deals with Mu-type opioid receptor (Mus musculus, UniProt P42866). Put plainly: Displacement of [125I]-DAMGO from mouse Flag-tagged mu-opioid receptor expressed in HEK293 cell membranes after 60 mins by gamma counting.
Assay [2] concerns the target T1, Delta-type opioid receptor (Mus musculus, UniProt P32300). Nature of the assay: Displacement of [125I]-Deltorphin 2 from mouse Flag-tagged delta-opioid receptor expressed in HEK293 cell membranes after 60 mins by gamma counting. A general note: In a radioligand displacement assay an active substance lowers the binding of a labelled ligand.
The species entered for a further assay is Mus musculus. Put plainly: Selectivity ratio of IC50 for mouse Flag-tagged delta-opioid receptor to IC50 for mouse Flag-tagged mu-opioid receptor.
Assay [3] deals with Mu-type opioid receptor (Cavia porcellus, UniProt P97266). Nature of the assay: Agonist activity at mu-opioid receptor in guinea pig ileum assessed as inhibition of electrically induced contractions. Format: functional.
Assay [4] deals with T1, Delta-type opioid receptor. Put plainly: Agonist activity at delta-opioid receptor in mouse vasa deferens assessed as inhibition of electrically induced contractions. Format: functional.
In assay [5] the target is Mu-type opioid receptor (Rattus norvegicus, UniProt P33535). Nature of the assay: Agonist activity at rat mu-opioid receptor expressed in HEK293 cells co-expressing Rluc2-EPAC-GFP10 biosenser assessed as inhibition of forskolin-induced cAMP level after 10 mins by fluorescence based assay. Format: functional, cell-based.
Assay [6] concerns the target Delta-type opioid receptor (Rattus norvegicus, UniProt P33533). Nature of the assay: Agonist activity at rat delta-opioid receptor expressed in HEK293 cells co-expressing Rluc2-EPAC-GFP10 biosenser assessed as inhibition of forskolin-induced cAMP level after 10 mins by fluorescence based assay. It is filed as functional, cell-based. On the technique in general: Cyclic AMP is a second messenger, typically raised through Gs and lowered through Gi signalling.

For assay [7], the species on record is Rattus norvegicus. Nature of the assay: Antinociceptive activity in Sprague-Dawley rat model of thermal-induced nociception assessed as increase in latency to tail withdrawal at 1 nmol, it measured at every 10 mins for 1 hr by tail flick assay. Format: functional, organism-based. An outline of the steps: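 Compound given intrathecally to rats; tail-flick test measured withdrawal response to a thermal stimulus.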
(In general: In hot-plate and tail-flick tests a longer latency is read as antinociception.)

Assay [8] is filed under the species Rattus norvegicus. Put plainly: Potency index, ratio of antinociceptive activity of DAMGO to antinociceptive activity of compound in Sprague-Dawley rat model of thermal-induced nociception by tail flick assay. It is filed as functional.
In assay [9] the target is Delta-type opioid receptor (Mus musculus) (UniProt P32300). Nature of the assay: Partial agonist activity at delta-opioid receptor in mouse vasa deferens assessed as inhibition of electrically induced contractions. Format: functional.
Assay [10] addresses Mu-type opioid receptor (Cavia porcellus) (UniProt P97266). Nature of the assay: Potency index, ratio of DAMGO IC50 to compound IC50 for mu-opioid receptor in guinea pig ileum.
Assay [11] addresses Mu-type opioid receptor (Rattus norvegicus) (UniProt P33535). Nature of the assay: Potency index, ratio of DAMGO EC50 to compound EC50 for rat mu-opioid receptor expressed in HEK293 cells co-expressing Rluc2-EPAC-GFP10 biosenser by cAMP accumulation assay. It is filed as functional, cell-based.
Assay [12] concerns the target Mu-type opioid receptor (Cavia porcellus) (UniProt P97266). Nature of the assay: Antagonist activity at mu-opioid receptor in guinea pig ileum assessed as effect on electrically induced contractions. It is filed as functional.
Assay [13] concerns the target Delta-type opioid receptor (Rattus norvegicus) (UniProt P33533). Nature of the assay: Partial agonist activity at rat delta-opioid receptor expressed in HEK293 cells co-expressing Rluc2-EPAC-GFP10 biosenser assessed as inhibition of forskolin-induced cAMP level after 10 mins by fluorescence based assay. Format: functional, cell-based.

Calls of active or inactive are those of the source. No cut-off for these calls is given here. Non-standard residues stand in square brackets, D forms with d. Residues, ends and D or L forms follow the SMILES beside them. Phe(3-Ph) = N[C@@H](Cc1cccc(-c2ccccc2)c1)C(=O)O; Phe(2-Ph) = N[C@@H](Cc1ccccc1-c1ccccc1)C(=O)O; Bip = N[C@@H](Cc1ccc(-c2ccccc2)cc1)C(=O)O; Dmt = Cc1cc(O)cc(C)c1C[C@H](N)C(=O)O

Delta-type opioid receptor (Mus musculus), sequence (P32300 whole entry): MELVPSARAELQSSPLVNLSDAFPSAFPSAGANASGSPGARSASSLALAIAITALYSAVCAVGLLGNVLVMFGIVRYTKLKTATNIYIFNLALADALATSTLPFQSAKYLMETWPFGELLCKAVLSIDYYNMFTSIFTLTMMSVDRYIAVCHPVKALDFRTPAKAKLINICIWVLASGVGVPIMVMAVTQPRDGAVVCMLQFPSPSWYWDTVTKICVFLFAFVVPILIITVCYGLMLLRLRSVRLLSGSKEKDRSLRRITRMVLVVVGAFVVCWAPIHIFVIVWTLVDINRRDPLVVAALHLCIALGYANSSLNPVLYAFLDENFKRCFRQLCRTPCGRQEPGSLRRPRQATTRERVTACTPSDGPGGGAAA
T1 sequence (P32300 whole entry): as above
Mu-type opioid receptor (Rattus norvegicus, UniProt P33535), sequence (P33535 whole entry): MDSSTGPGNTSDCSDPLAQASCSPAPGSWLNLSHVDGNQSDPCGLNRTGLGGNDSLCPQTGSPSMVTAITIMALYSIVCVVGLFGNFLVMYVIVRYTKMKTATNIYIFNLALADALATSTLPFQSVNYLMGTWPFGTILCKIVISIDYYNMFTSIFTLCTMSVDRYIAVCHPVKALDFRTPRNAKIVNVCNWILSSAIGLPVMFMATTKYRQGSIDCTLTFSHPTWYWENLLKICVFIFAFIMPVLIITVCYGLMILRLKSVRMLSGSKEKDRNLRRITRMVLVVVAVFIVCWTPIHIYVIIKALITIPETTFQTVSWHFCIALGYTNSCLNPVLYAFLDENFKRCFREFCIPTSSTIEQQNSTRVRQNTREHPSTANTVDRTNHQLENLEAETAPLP
Mu-type opioid receptor (Cavia porcellus, UniProt P97266), sequence (P97266 whole entry): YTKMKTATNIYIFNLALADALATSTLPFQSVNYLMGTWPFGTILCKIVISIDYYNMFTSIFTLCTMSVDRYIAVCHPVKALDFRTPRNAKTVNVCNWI
Mu-type opioid receptor (Cavia porcellus), sequence (P97266 whole entry): as above
Mu-type opioid receptor (Mus musculus, UniProt P42866), sequence (P42866 whole entry): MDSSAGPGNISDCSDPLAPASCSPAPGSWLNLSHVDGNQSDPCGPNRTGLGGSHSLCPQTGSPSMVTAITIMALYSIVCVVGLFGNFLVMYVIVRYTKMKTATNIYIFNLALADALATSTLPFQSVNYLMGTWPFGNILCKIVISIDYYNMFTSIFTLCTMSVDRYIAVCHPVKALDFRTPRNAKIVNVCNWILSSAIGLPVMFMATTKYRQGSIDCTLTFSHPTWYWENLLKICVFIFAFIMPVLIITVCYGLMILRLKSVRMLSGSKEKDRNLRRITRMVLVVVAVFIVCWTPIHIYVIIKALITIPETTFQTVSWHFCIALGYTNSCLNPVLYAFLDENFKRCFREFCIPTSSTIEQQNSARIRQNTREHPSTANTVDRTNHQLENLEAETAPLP
Delta-type opioid receptor (Rattus norvegicus, UniProt P33533), sequence (P33533 whole entry): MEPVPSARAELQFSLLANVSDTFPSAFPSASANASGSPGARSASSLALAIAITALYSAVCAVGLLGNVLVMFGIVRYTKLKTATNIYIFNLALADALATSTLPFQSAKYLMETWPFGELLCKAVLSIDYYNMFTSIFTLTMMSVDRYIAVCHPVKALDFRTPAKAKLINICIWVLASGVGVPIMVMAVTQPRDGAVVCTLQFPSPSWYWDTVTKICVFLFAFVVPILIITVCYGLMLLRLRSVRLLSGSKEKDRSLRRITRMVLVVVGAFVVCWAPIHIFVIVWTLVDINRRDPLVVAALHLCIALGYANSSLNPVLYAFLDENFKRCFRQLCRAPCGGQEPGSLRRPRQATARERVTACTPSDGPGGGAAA
Mu-type opioid receptor (Rattus norvegicus), sequence (P33535 whole entry): as the sequence (P33535 whole entry) above
Delta-type opioid receptor (Rattus norvegicus), sequence (P33533 whole entry): as the sequence (P33533 whole entry) above

For the compound `Cc1cc(O)cc(C)c1C[C@H](N)C(=O)N[C@H](CCCNC(=N)N)C(=O)N[C@@H](Cc1ccccc1-c1ccccc1)C(=O)NCC(N)=O`, the half-maximal inhibitory concentration (IC50) is 0.54 nM on Mu-type opioid receptor [1], 20.3 nM in [2], 3.47 nM at Mu-type opioid receptor [3] and 6.99 nM in [4]. In addition, the Ratio IC50 in the assay filed under Mus musculus is 38.
With `Cc1cc(O)cc(C)c1C[C@H](N)C(=O)N[C@H](CCCNC(=N)N)C(=O)N[C@@H](Cc1ccccc1-c1ccsc1)C(=O)NCC(N)=O`, the IC50 is 1.45 nM at Mu-type opioid receptor [1], 625 nM in [2], 1.54 nM at Mu-type opioid receptor [3] and 2.75 nM in assay [4]. In addition, the Ratio IC50 in the assay filed under Mus musculus is 431. The 50% effective concentration (EC50) at Mu-type opioid receptor [5] worked out at 0.04 nM; in assay [6] it was 49 nM.
Take `C=Cc1ccccc1C[C@H](NC(=O)[C@@H](C)NC(=O)[C@@H](N)Cc1c(C)cc(O)cc1C)C(=O)NCC(N)=O`: the half-inhibitory concentration (IC50) at Mu-type opioid receptor [1] was 0.25 nM; in [2], 8 nM; at Mu-type opioid receptor [3] it was 1.18 nM; in [4], 2.81 nM. Moreover, the Ratio IC50 in the assay filed under Mus musculus amounted to 32. The EC50 at Mu-type opioid receptor [5] came to 0.006 nM; in assay [6], 5.8 nM.
Consider `C=Cc1cccc(C[C@H](NC(=O)[C@@H](CCCNC(=N)N)NC(=O)[C@@H](N)Cc2c(C)cc(O)cc2C)C(=O)NCC(N)=O)c1`, for which the IC50 was 0.46 nM on Mu-type opioid receptor [1], 165 nM in assay [2], 1.43 nM on Mu-type opioid receptor [3] and 9.74 nM in assay [4]. Besides, in the assay listed under Mus musculus, the Ratio IC50 was determined as 359.
Take `C[C@@H](NC(=O)[C@@H](N)Cc1ccc(O)cc1)C(=O)NCC(=O)N(C)[C@@H](Cc1ccccc1)C(=O)NCCO` [DAMGO]: at Mu-type opioid receptor [3], the IC50 was determined as 28.3 nM.
For the compound `CC(C)=Cc1ccccc1C[C@H](NC(=O)[C@@H](CCCNC(=N)N)NC(=O)[C@@H](N)Cc1c(C)cc(O)cc1C)C(=O)NCC(N)=O`, the concentration for half-maximal inhibition (IC50) at Mu-type opioid receptor [1] was 0.57 nM; in assay [2] it was 585 nM; on Mu-type opioid receptor [3] it was 0.701 nM; in [4], 0.63 nM. Besides, the Ratio IC50 in the assay filed under Mus musculus worked out at 1030. Further, the concentration giving a half-maximal response (EC50) was determined as 0.1 nM at Mu-type opioid receptor [5] and 19.4 nM in [6]. Besides, the result in the assay filed under Rattus norvegicus [7] was Active. Moreover, the Ratio in the assay filed under Rattus norvegicus [8] is on record as 10.
In the case of `Cc1cc(O)cc(C)c1C[C@H](N)C(=O)N[C@H](CCCNC(=N)N)C(=O)N[C@@H](Cc1cccc(-c2ccccc2)c1)C(=O)NCC(N)=O` (H-[Dmt][dR][Phe(3-Ph)]G-NH2), the half-maximal inhibitory concentration (IC50) at Mu-type opioid receptor [1] is 0.85 nM; in [2], 269 nM; at Mu-type opioid receptor [3], 61.7 nM. For the same compound, the Ratio IC50 in the assay listed under Mus musculus stood at 316. Also, the IC40 in assay [9] was 117 nM.
Turning to `CC(C)[C@H](NC(=O)[C@H](CCC(=O)O)NC(=O)[C@H](Cc1ccccc1)NC(=O)[C@@H](C)NC(=O)[C@@H](N)Cc1ccc(O)cc1)C(=O)N[C@H](C(=O)NCC(=O)O)C(C)C` [DELTORPHIN], the half-maximal inhibitory concentration (IC50) at Mu-type opioid receptor [1] was 627 nM; on Mu-type opioid receptor [3], 854 nM. The concentration giving a half-maximal response (EC50) in assay [6] came out at 0.1 nM.
As for `C=Cc1ccc(C[C@H](NC(=O)[C@@H](CCCNC(=N)N)NC(=O)[C@@H](N)Cc2c(C)cc(O)cc2C)C(=O)NCC(N)=O)cc1`, the IC50 came out at 1.82 nM on Mu-type opioid receptor [1], 1410 nM in [2], 24.1 nM on Mu-type opioid receptor [3] and 430 nM in assay [4]. The Ratio IC50 in the assay listed under Mus musculus stood at 777.
In the case of `Cc1cc(O)cc(C)c1C[C@H](N)C(=O)N[C@H](C)C(=O)N[C@@H](Cc1ccccc1-c1ccccc1)C(=O)NCC(N)=O` (H-[Dmt][dA][Phe(2-Ph)]G-NH2), the IC50 came to 0.35 nM at Mu-type opioid receptor [1], 19.8 nM in assay [2], 1.6 nM at Mu-type opioid receptor [3] and 2.6 nM in [4]. Moreover, the Ratio IC50 in the assay filed under Mus musculus came to 57. The EC50 was found to be 0.12 nM on Mu-type opioid receptor [5] and 4.9 nM in assay [6]. Further, the outcome in the assay filed under Rattus norvegicus [7] was Active. The Ratio in the assay filed under Rattus norvegicus [8] is reported as 10.
Turning to `Cc1cc(O)cc(C)c1C[C@H](N)C(=O)N[C@H](CCCNC(=N)N)C(=O)N[C@@H](Cc1cccc(-c2ccsc2)c1)C(=O)NCC(N)=O`, the IC50 was found to be 1.03 nM on Mu-type opioid receptor [1], 601 nM in [2] and 30.4 nM at Mu-type opioid receptor [3]. Also, the Ratio IC50 in the assay filed under Mus musculus came out at 583. In assay [9], the IC35 turned out to be 52.8 nM.
As for `C=Cc1ccccc1C[C@H](NC(=O)[C@@H](CCCNC(=N)N)NC(=O)[C@@H](N)Cc1c(C)cc(O)cc1C)C(=O)NCC(N)=O`, the 50% inhibitory concentration (IC50) at Mu-type opioid receptor [1] amounted to 0.47 nM; in [2], 18 nM; at Mu-type opioid receptor [3], 0.389 nM; in assay [4], 0.406 nM. In addition, the results for the Ratio IC50 (in the assay listed under Mus musculus; in assay [10]) were 38 and 70, respectively. The concentration for a half-maximal effect (EC50) on Mu-type opioid receptor [5] is 0.012 nM; in assay [6], 7 nM. In addition, in assay [11], the Ratio EC50 came to 20.
In the case of `Cc1cc(O)cc(C)c1C[C@H](N)C(=O)N[C@H](CCCNC(=N)N)C(=O)N[C@@H](Cc1ccc(-c2ccsc2)cc1)C(=O)NCC(N)=O`, the half-inhibitory concentration (IC50) at Mu-type opioid receptor [1] came out at 5.04 nM; in assay [2], 309 nM. In the assay listed under Mus musculus, the Ratio IC50 worked out at 61. In addition, the Ke in [12] was 138 nM. Further, in assay [9], the IC20 was determined as 3960 nM.
Turning to `Cc1cc(O)cc(C)c1C[C@H](N)C(=O)N[C@H](C)C(=O)N[C@@H](Cc1ccccc1-c1ccsc1)C(=O)NCC(N)=O`, the IC50 on Mu-type opioid receptor [1] was determined as 240 nM; in assay [2], 687 nM; at Mu-type opioid receptor [3] it was 1.27 nM; in [4] it was 2.16 nM. In addition, in the assay listed under Mus musculus, the Ratio IC50 stood at 4. Besides, the EC50 at Mu-type opioid receptor [5] was determined as 34.8 nM; in [6], 56 nM. For the same compound, the maximal response (Emax) in [13] was 70%.
Take `Cc1cc(O)cc(C)c1C[C@H](N)C(=O)N[C@H](CCCNC(=N)N)C(=O)N[C@@H](Cc1ccc(-c2ccccc2)cc1)C(=O)NCC(N)=O` (H-[Dmt][dR][Bip]G-NH2): the IC50 worked out at 7.08 nM on Mu-type opioid receptor [1] and 42.3 nM in assay [2]. In addition, the Ratio IC50 in the assay listed under Mus musculus is 6. The Ke in assay [12] was 114 nM. Further, the IC20 in assay [9] was determined as 3090 nM.

Usually IC50 stands for the concentration that gives 50% inhibition. Broadly, the EC50 is the concentration giving half of the maximal effect. For orientation: IC20 means the concentration at which the effect reaches the 20% level. One may read the Emax as the size of the effect at its maximum, as opposed to the concentration needed.
